INS-1E GSIS act: primary screen for activators of insulin secretion dependent on glucose, INS-1E cells, GLuc reporter luminescence | INS-1E GLuc reporter insulin secretion, 2-3 h | activation, % at 16.6 µM | actives 0.61% (n = 370,000) | AID 743287;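 active means lowest replicate activation of at least 40%, so every replicate reaches that level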
dFosB act-1: mouse delta FosB homodimer activation; P13346; purified delta FosB, TAMRA-CDK5 oligo fluorescence polarization; percent of positive-control signal above neutral wells; activation, % at 25 µM; actives 0.99% (n = 340,000);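 active means mean activation above about 17%, with every replicate also reaching it, limit read from the data, passing the limit was not always enough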
Cneo AK release: Cryptococcus neoformans lysis via adenylate kinase release; actives 0.2% (n = 360,000); C. neoformans lysis, adenylate kinase release luminescence, 4 h; normalised: neutral wells 0, clomiphene wells 100; AID 651654; lysis activity, % at 15 µM;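 active means mean lysis activity across replicates of at least 80%, whatever share of replicates individually reach that level; inactive means mean lysis activity below 80%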
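Material: C. neoformans cells; Schedule: 4 h static compound exposure, 37 °C, read 1 h post-reagent; Measured by: adenylate kinase release luminescence; Read-out: signal increase indicating cell lysis; Controls: Clomiphene as positive lysis control.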
CDK5 p35 inh: blocks human CDK5/p35 kinase activity; Q00535+Q15078; Recombinant CDK5/p35, ADP-Glo luminescence, 60 min; inhibition, % at 10 µM; actives 0.01% (n = 330,000);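 active means highest replicate inhibition of at least 50% and at least 75% of replicates reaching 50%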
Target sequence (Q00535 whole entry, looked up): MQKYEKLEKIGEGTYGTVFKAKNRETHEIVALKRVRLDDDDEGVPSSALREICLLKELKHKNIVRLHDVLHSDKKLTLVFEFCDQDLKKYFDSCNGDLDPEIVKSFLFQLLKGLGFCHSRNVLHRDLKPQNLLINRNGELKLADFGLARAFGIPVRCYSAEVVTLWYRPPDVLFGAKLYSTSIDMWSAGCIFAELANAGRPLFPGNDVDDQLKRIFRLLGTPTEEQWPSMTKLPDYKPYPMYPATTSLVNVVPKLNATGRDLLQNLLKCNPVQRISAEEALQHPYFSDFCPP
Target sequence (Q15078 whole entry, looked up): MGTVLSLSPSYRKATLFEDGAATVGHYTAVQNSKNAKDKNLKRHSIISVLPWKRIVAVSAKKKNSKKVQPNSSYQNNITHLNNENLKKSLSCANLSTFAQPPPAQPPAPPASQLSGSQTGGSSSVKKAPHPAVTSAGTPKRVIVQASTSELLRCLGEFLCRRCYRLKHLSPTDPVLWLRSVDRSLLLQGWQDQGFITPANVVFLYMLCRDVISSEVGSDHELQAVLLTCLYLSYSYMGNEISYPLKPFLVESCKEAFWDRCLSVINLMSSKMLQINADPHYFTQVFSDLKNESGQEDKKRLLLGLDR
PAX8 reporter: inhibitors of PAX8 transcriptional activity in RMG-I cells; RMG-I TPO-luciferase reporter, SteadyGlo, 24 h; AID 652154; inhibition, % at 12.6 µM; actives 1.2% (n = 360,000);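 active means mean replicate inhibition at least 60% with every replicate also reaching 60%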;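 further: luciferase light reporting Pax8 driven TPO promoter activity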
Env fusion inh: inhibitors of HIV Env-mediated cell fusion | HeLa-JRFL Env/CEM21 cell fusion, luciferase | inhibition, % at 12.3 µM | actives 1.1% (n = 360,000) | AID 651610;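 active means mean replicate inhibition score of at least 50 and every replicate individually at or above 50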
dFosB act-2: activators of mouse delta FosB homodimer DNA binding; 2,400 tested, under 10 active; activation, % at 24.9 µM; shares compounds with dFosB act-1; purified delta FosB, TAMRA-CDK5 oligo fluorescence polarization; normalised: neutral wells 0, positive control 100;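 active means highest replicate activation at or above 34% and every replicate reaching that threshold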;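 further: higher polarization means more probe DNA bound by delta FosB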
Hits are given with their value. An excerpt weighted towards active compounds, which were near 2.9% of everything screened.

For Cc1ccc(OCc2nnc(SCC(=O)Nc3sc(C)c(C)c3C#N)n2C)cc1 the results were INS-1E GSIS act inactive, dFosB act-1 26.4, Cneo AK release inactive, CDK5 p35 inh inactive, PAX8 reporter inactive, Env fusion inh inactive and dFosB act-2 inactive.
Screening O=C(Cc1ccccn1)N1CC2(C1)[C@H](c1ccccc1)[C@H](CO)N2C(=O)c1cccnc1 returned INS-1E GSIS act inactive.
O=c1[nH]c(SCc2nc3c(cnn3-c3ccccc3)c(=O)[nH]2)nc2ccccc12 was read as dFosB act-1 44, Cneo AK release inactive, CDK5 p35 inh inactive and dFosB act-2 inactive.
For O=C(N/N=C\c1cccnc1)c1cc(-c2ccc(Cl)s2)[nH]n1 the results were INS-1E GSIS act inactive, dFosB act-1 33, CDK5 p35 inh inactive, PAX8 reporter inactive, Env fusion inh inactive and dFosB act-2 inactive.
For CCC(=O)N(C)C[C@@H]1Oc2ncc(-c3ccccc3OC)cc2C(=O)N([C@@H](C)CO)C[C@H]1C the results were INS-1E GSIS act inactive, Cneo AK release inactive and Env fusion inh inactive.
Cc1nn(Cc2c(F)c(F)c(F)c(F)c2F)c(C)c1NC(=O)c1cccc(COc2ccc(Cl)cc2)c1 was read as INS-1E GSIS act inactive, dFosB act-1 inactive, Cneo AK release inactive, CDK5 p35 inh inactive and Env fusion inh 63.
For Cc1ccc(C(C(=O)NC2CCCC2)N(Cc2ccc(F)cc2)C(=O)c2csnn2)o1 (stereo not given) the results were dFosB act-1 inactive, CDK5 p35 inh inactive, PAX8 reporter inactive and Env fusion inh inactive.
NC(=O)CC(NC(=O)Cc1ccc(Br)cc1)c1ccc(NCc2ccc(F)c(F)c2)c([N+](=O)[O-])c1 (stereo not given) was read as INS-1E GSIS act inactive, dFosB act-1 52, Cneo AK release inactive, CDK5 p35 inh inactive, PAX8 reporter inactive, Env fusion inh inactive and dFosB act-2 inactive.
For COc1ccc(NS(=O)(=O)c2ccc(O)c(NC(=O)c3ccc(S(=O)(=O)N4CCCC4)cc3)c2)cc1 the results were INS-1E GSIS act inactive, dFosB act-1 20, Cneo AK release inactive, CDK5 p35 inh inactive, PAX8 reporter inactive, Env fusion inh inactive and dFosB act-2 inactive.
`CCOc1cc(/C=N/NC(=O)C(=O)NCc2ccc3c(c2)OCO3)ccc1OCC(=O)N1CCOCC1` gave INS-1E GSIS act inactive, dFosB act-1 20, Cneo AK release inactive, CDK5 p35 inh inactive, PAX8 reporter inactive, Env fusion inh inactive and dFosB act-2 inactive.
`COc1ccc(CN(C)C[C@@H]2OCCCC[C@H](C)Oc3ccc(N(C)C)cc3C(=O)N([C@H](C)CO)C[C@@H]2C)cc1` gave INS-1E GSIS act inactive, Cneo AK release 94, PAX8 reporter inactive and Env fusion inh inactive.
For C/C=C/c1ccc([C@H]2[C@H](CO)N(C(=O)NCCC)[C@H]2CNC(=O)C2CC2)cc1 the results were INS-1E GSIS act inactive, Cneo AK release inactive and PAX8 reporter inactive.
O=C(Cn1cnc2sc3c(c2c1=O)CCCC3)NCC(=O)Nc1c(F)cccc1F was read as INS-1E GSIS act inactive, dFosB act-1 32, Cneo AK release inactive, CDK5 p35 inh inactive, PAX8 reporter inactive, Env fusion inh inactive and dFosB act-2 inactive.
Cc1ccc(S(=O)(=O)N[C@@H]2CC[C@@H](CCn3cc(C4(O)CCCC4)nn3)O[C@H]2CO)cc1 was read as INS-1E GSIS act inactive, Cneo AK release inactive, PAX8 reporter inactive and Env fusion inh inactive.
Screening COc1ccc(/C=C/C(=O)OCC(=O)Nc2cc(C(F)(F)F)ccc2Cl)cc1 returned INS-1E GSIS act inactive, dFosB act-1 31, CDK5 p35 inh inactive, PAX8 reporter inactive, Env fusion inh inactive and dFosB act-2 inactive.
`COc1ccc(S(=O)(=O)N(C)C[C@@H]2Oc3c(NS(=O)(=O)c4ccc(Cl)cc4)cccc3C(=O)N([C@H](C)CO)C[C@@H]2C)cc1` gave INS-1E GSIS act inactive, Cneo AK release inactive, PAX8 reporter inactive and Env fusion inh inactive.

Source: PubChem
